# From ChEMBL document CHEMBL1124772, “Synthesis and anticonvulsant activity of 1-phenylcyclohexylamine analogues” (J Med Chem, 1990)
# Columns and labels:
# Mus musculus [1] = experiment: Evaluated for anticonvulsant activity (TD50) by motor toxicity assay in mouse by intraperitoneal administration.; assay type: functional; details: ip
# In short: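 Male Swiss mice (25–30 g), ip in 0.9% NaCl carrier. Five to 10 doses, eight mice per dose; TD50 with 95% confidence limits by log-probit analysis. Compounds given as HCl salts, one as a methiodide.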
# Glutamate NMDA receptor = experiment: Evaluated in vitro binding affinity against PCP receptor using [3H]TCP as radioligand in rat brain membranes; assay type: cell membranes
# Mus musculus [2] = experiment: Evaluated for anticonvulsant activity (ED50) by maximal electroshock (MES) seizure test in mouse by intraperitoneal administration.; assay type: functional
# In short: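 Protection means no tonic-extensor component. Five to 10 doses, eight mice per dose; ED50 with 95% confidence limits by log-probit analysis. Compounds given as HCl salts, one as a methiodide.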
# Mus musculus [3] = organism: Mus musculus; experiment: TI value is the ratio between TD50 and ED50; assay type: functional
# In short: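 Ratio TD50/MES ED50. Both values from ip dosing in male Swiss mice (25–30 g), 0.9% NaCl carrier. Five to 10 doses, eight mice per dose; each value by log-probit analysis.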
# Mus musculus [4] = experiment: Evaluated for anticonvulsant activity (TD50) by motor toxicity assay in mouse by intraperitoneal administration; range is 40.6-54.8; assay type: functional; details: ip
SMILES,TD50 (Mus musculus [1]) [mg/kg],Ki (Glutamate NMDA receptor) [nM],MES ED50 (Mus musculus [2]) [mg/kg],TI (Mus musculus [3]),TD50 (Mus musculus [4]) [mg/kg]
CN(C)C1(c2ccccc2)CCCCC1.Cl,11.3,722,4.86,2.32,
CSc1ccccc1C1(N)CCCCC1.Cl,29.3,820,26.18,1.12,
Cc1cccc(C2(N)CCCCC2)c1.Cl,26.2,592,19.11,1.37,
COc1ccccc1C1(N)CCCCC1.Cl,31.6,850,11.11,2.84,
CSc1ccc(C2(N)CCCCC2)cc1.Cl,77.1,43000,40.8,1.89,
CCC(N)(CC)c1ccccc1.Cl,42.1,6000,31.23,1.35,
Cl.NC1(c2ccc(-c3ccccc3)cc2)CCCCC1,26.7,86000,18.81,1.42,
CNC1(c2ccccc2)CCCCC1.Cl,1.56,347,4.62,0.34,
COc1cccc(C2(N)CCCCC2)c1.Cl,21.4,563,14.78,1.45,
c1ccc(C2(N3CCCCC3)CCCCC2)cc1 [PHENCYCLIDINE],2.9,60,3.1,0.93,
C[C@H]1CC[C@@](N)(c2ccccc2)CC1.Cl,69.3,8400,33.75,2.05,
Cl.NC1(c2cccc(O)c2)CCCCC1,42.7,222,35.25,1.21,
C[C@@H]1CCCC[C@]1(N)c1ccccc1.Cl (racemic),34.6,1600,16.87,2.05,
Cl.NC1(c2cccc(C(F)(F)F)c2)CCCCC1,16,8400,24.31,0.66,
COc1ccc(C2(N)CCCCC2)cc1.Cl,77.9,121000,32.67,2.39,
Cl.NC1(Cc2ccccc2)CCCCC1,67.2,16000,34.52,1.95,
C[C@H]1CCC[C@](N)(c2ccccc2)C1.Cl,54.8,502,26.38,,
C[C@@H]1CCC[C@@](N)(c2ccccc2)C1.Cl,15.9,8000,8.04,1.98,
C[C@H]1CCCC[C@]1(N)c1ccccc1.Cl (racemic),5.92,2000,8.01,0.74,
CCCCC1(N)CCCCC1.Cl,,,>40.6,,40.6

SMILES,TD50 (Mus musculus [1]) [mg/kg],Ki (Glutamate NMDA receptor) [nM],MES ED50 (Mus musculus [2]) [mg/kg],TI (Mus musculus [3]),TD50 (Mus musculus [4]) [mg/kg]
C[C@@H]1CCC[C@](N)(c2ccccc2)C1.Cl,56.1,1200,20.86,2.69,
C[N+](C)(C)C1(c2ccccc2)CCCCC1.[I-],> 64,14300,>64,,
C[C@H]1CC[C@](N)(c2ccccc2)CC1.Cl,46.6,1100,13.53,3.44,
Cl.NC1(c2ccccc2)CCCCCC1,43,2600,19.73,2.18,
Cl.NC1(c2cc3ccccc3c3ccccc23)CCCCC1,20.6,27500,16.02,1.28,
Cl.NCC1(c2ccccc2)CCCCC1,51.9,5100,27.7,1.87,
Cl.NC1(c2ccccc2F)CCCCC1,61.2,10700,22.93,2.67,
Cl.NC1(c2ccc(F)cc2)CCCCC1,23.4,923,26.18,0.9,
Cl.NC1(c2ccccc2)CCCCC1,16.3,527,7.04,2.31,
Cl.NC1(c2ccccc2C(F)(F)F)CCCCC1,39.2,12400,30.36,1.29,
Cl.NC1(c2cccc(F)c2)CCCCC1,20.2,675,9.36,2.15,
Cl.NC1(c2ccc3ccccc3c2)CCCCC1,30.9,34000,16.91,1.82,
Cc1ccc(C2(N)CCCCC2)cc1.Cl,> 74,7300,>74,,
Cc1ccccc1C1(N)CCCCC1.Cl,7.19,7800,4.93,1.46,
Cl.NC1(c2ccccc2)CCCC1,64.6,10500,18.52,3.49,
Cl.NC1(c2cccs2)CCCCC1,4.99,145,10.5,0.47,
Cl.NC1(c2cccc(OCc3ccccc3)c2)CCCCC1,67,10600,29.41,2.28,
Cl.NC1(c2c(F)c(F)c(F)c(F)c2F)CCCCC1,37.9,10000,33.81,1.21,
CSc1cccc(C2(N)CCCCC2)c1.Cl,63.7,2420,32.88,1.94,
C[C@H]1CCC[C@@](N)(c2ccccc2)C1.Cl,24.3,1640,8.01,3.04,
